Data set [1] deals with Rat. Briefly: concentration in plasma after dosing. To be noted: dosed: Wyeth-14643, 2.0 mg/kg, oral, Male, Sprague-Dawley.
Data set [2] relates to Rat. Briefly: concentration in plasma after dosing. The note with it: dosed: Wyeth-14643, 2.0 mg/kg, iv, Male, Sprague-Dawley.
Data set [3] relates to Rat. Briefly: concentration in plasma after dosing. The note with it: 5 min; dosed: Wyeth-14643; 2.0 mg/kg; oral; Male; Sprague-Dawley.
Data set [4] concerns Rat. Briefly: concentration in plasma after dosing. The note with it: 6 h; dosed: Di-n-butyl phthalate; 100 mg/kg; oral; Male; Sprague-Dawley.
Data set [5] relates to Rat. Kind of data set: concentration in plasma after dosing. To be noted: dosed: dichloroacetic acid, 10 mg/kg, oral, Male, Harlan Sprague Dawley.
Data set [6] deals with human. Briefly: concentration in blood after dosing. The note with it: dosed: trichloroethylene, 100 ppm, inhalation, duration: 6 hr, person. The essentials: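 Sampling and analytical methods are those of each source and frequently went unreported. The concentration-versus-time and amount-versus-time points were compiled from published in vivo toxicokinetic studies and two structured collections. Most were digitised from plot screenshots with WebPlotDigitizer, with others copied from tables, in the reported units.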

In data set [7] the test system is Rat. Kind of data set: concentration in kidney after dosing. The note with it: 3360 h; dosed: Perfluorodecanoic acid; 10 mg/kg; oral; Female; Harlan Sprague Dawley.
Data set [8] deals with Rat. Kind of data set: concentration in plasma after dosing. To be noted: dosed: Perfluorodecanoic acid, 2 mg/kg, iv, Male, F344.
The subject of data set [9] is Rat. Kind of data set: concentration in kidney after dosing. To be noted: 1 h; dosed: Perfluorodecanoic acid; 10 mg/kg; oral; Female; Harlan Sprague Dawley.
The subject of data set [10] is Rat. Briefly: concentration in plasma after dosing. The note with it: dosed: Perfluorodecanoic acid, 2 mg/kg, iv, Male, F344. The source holds these as a separate data set.
In data set [11] the test system is Rat. Briefly: concentration in plasma after dosing. To be noted: 3 h; dosed: Thiodiglycolic Acid; 20 mg/kg; iv; Male; Harlan Sprague Dawley.
Data set [12] deals with Rat. Briefly: concentration in heart after dosing. To be noted: 10 min; dosed: Thiodiglycolic Acid; 20 mg/kg; iv; Female; Harlan Sprague Dawley.
The test system of data set [13] is Rat. Kind of data set: concentration in liver after dosing. To be noted: 1 h; dosed: Thiodiglycolic Acid; 20 mg/kg; iv; Male; Harlan Sprague Dawley.
The subject of data set [14] is Rat. Briefly: concentration in heart after dosing. The note with it: 8 h; dosed: Thiodiglycolic Acid; 20 mg/kg; iv; Female; Harlan Sprague Dawley.
In data set [15] the test system is Rat. Kind of data set: concentration in heart after dosing. To be noted: 40 min; dosed: Thiodiglycolic Acid; 20 mg/kg; iv; Female; Harlan Sprague Dawley.
Data set [16] relates to Rat. Briefly: concentration in plasma after dosing. The note with it: 3 h; dosed: Primidone; 30 mg/kg; oral; Female; F344.
Data set [17] has as its system Rat. Briefly: concentration in plasma after dosing. To be noted: 9 h; dosed: Primidone; 80 mg/kg; oral; Female; F344.
Data set [18] relates to Rat. Kind of data set: concentration in liver after dosing. To be noted: 20 min; dosed: Bis 2-Chloroethoxy Methane; 20 mg/kg; iv; Female; F344.
For data set [19], the system named is Rat. Briefly: concentration in liver after dosing. The note with it: 10 min; dosed: Bis 2-Chloroethoxy Methane; 20 mg/kg; iv; Male; F344.
For data set [20], the system named is Rat. Briefly: concentration in heart after dosing. To be noted: 5 h; dosed: Bis 2-Chloroethoxy Methane; 20 mg/kg; iv; Male; F344.
Data set [21] deals with Rat. Briefly: concentration in thymus after dosing. To be noted: 10 min; dosed: Bis 2-Chloroethoxy Methane; 20 mg/kg; iv; Male; F344.
The test system of data set [22] is Rat. Kind of data set: concentration in plasma after dosing. To be noted: 20 min; dosed: Bis 2-Chloroethoxy Methane; 20 mg/kg; iv; Male; F344.

With `Cc1cccc(Nc2cc(Cl)nc(SCC(=O)O)n2)c1C`, the concentration in plasma in [1] (1 h) stood at 513 ng/mL; in [1] (6 h) it was 169 ng/mL; in data set [2] (5 min), 1060 ng/mL; in data set [2] (4 h) it was 477 ng/mL; in data set [3], 405 ng/mL.
Turning to `CCCCOC(=O)c1ccccc1C(=O)O` [Mono-n-butyl phthalate], the concentration in plasma in data set [4] worked out at 4950 ng/mL.
Consider `O=C(O)C(Cl)Cl` [dichloroacetic acid], for which the concentration in plasma in data set [5] (2 min) came to 405 ng/mL; in data set [5] (0.5 h) it was 274 ng/mL.
Consider `O=C(O)C(Cl)(Cl)Cl` [trichloroacetic acid], for which the concentration in blood in data set [6] (0 h) was determined as 11900 ng/mL; in data set [6] (18 h), 32600 ng/mL; in [6] (24 h) it was 50300 ng/mL; in data set [6] (42 h), 32200 ng/mL; in [6] (48 h) it was 51100 ng/mL; in data set [6] (66 h) it was 51000 ng/mL. Also, the concentration in blood in data set [6] (72 h) worked out at 55100 ng/mL; in data set [6] (90 h) it was 49000 ng/mL; in [6] (96 h), 64900 ng/mL; in data set [6] (160 h) it was 28900 ng/mL.
Take `O=C(O)C(F)(F)C(F)(F)C(F)(F)C(F)(F)C(F)(F)C(F)(F)C(F)(F)C(F)(F)C(F)(F)F` [Perfluorodecanoic acid]: the results for the concentration in kidney in [7] and in data set [9] were 2910 ng/g and 20600 ng/g, respectively. Besides, the concentration in plasma was found to be 4280 ng/mL in data set [8] (24 h), 646 ng/mL in data set [8] (1848 h), 5600 ng/mL in data set [10] (6 h) and 2690 ng/mL in data set [10] (864 h).
In turn, `O=C(O)CSCC(=O)O` [Thiodiglycolic Acid] yielded a concentration in plasma in data set [11] of 696 ng/mL. Also, the concentration in heart in data set [12] worked out at 8770 ng/g; in data set [14], 393 ng/g; in data set [15], 2840 ng/g. In [13], this compound yielded a concentration in liver of 162000 ng/g.
In the case of `CCC1(c2ccccc2)C(=O)NC(=O)NC1=O` [Phenobarbital], the concentration in plasma in data set [16] is 640 ng/mL; in data set [17] it was 2370 ng/mL.
As to `ClCCOCOCCCl` [Bis 2-Chloroethoxy Methane], the concentration in liver turned out to be 1330 ng/g in data set [18] and 2500 ng/g in [19]. In addition, the concentration in heart in data set [20] came out at 42.1 ng/g. In data set [21], this compound yielded a concentration in thymus of 34400 ng/g. In data set [22], the concentration in plasma stood at 5580 ng/mL.

(Values after EPA's CvTdb concentration-time database.)
